Consider one compound from ChEMBL document CHEMBL4011662 (J Med Chem, 2017).

Common to all, as to type: cell-based
In experiment [1] the target is Probable G-protein coupled receptor 34 (Mus musculus, UniProt Q9R1K6). Put plainly: Agonist activity at mouse GPR34 expressed in HEK293 cells co-transfected with AP-TGFalpha/chimeric Galphaq/i1 assessed as induction of ectodomain shedding of membrane bound AP-TGFalpha after 1 hr. In outline:
(§1)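 HEK293A cells transiently co-transfected with AP-TGFα, chimeric Gαq/i1 and GPR34 (human for line 1, mouse for line 3) or empty vector (mock). After 24 h, cells were suspended in HBSS with 5 mM HEPES pH 7.4 and preincubated 30 min with 10 μM (final) Ki16425. Compounds in HBSS with 0.01% fatty acid-free BSA were added for 1 h at 37 °C. AP activity in medium and on cells was read as OD405 with p-NPP after 1 h at room temperature.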

Experiment [2] concerns the target Probable G-protein coupled receptor 34 (Mus musculus) (UniProt Q9R1K6). Put plainly: Intrinsic activity at mouse GPR34 expressed in HEK293 cells co-transfected with AP-TGFalpha/chimeric […] assessed as induction of ectodomain shedding of membrane bound AP-TGFalpha after 1 hr relative to O-(Hydroxy(((2R,3R)-2-(((3-(2-((3-phenoxybenzyl)oxy)phenyl)- propanoyl)oxy)methyl)tetrahydro-2H-pyran-3-yl)oxy)phosphoryl)- L-serine. The essentials: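 Relative intrinsic activity (RIA) was Emax/EC50 relative to that of a positive control agonist, whose RIA is defined as 1. Emax and EC50 came from sigmoid fits of receptor-specific AP-TGFα release in the HEK293A shedding assay, with human GPR34 for line 5 and mouse GPR34 for line 6, after 1 h at 37 °C.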

Experiment [3] addresses T1, Probable G-protein coupled receptor 34 (Homo sapiens, UniProt Q9UPC5). The experiment can be described thus: Agonist activity at human GPR34 expressed in HEK293 cells co-transfected with AP-TGFalpha/chimeric Galphaq/i1 assessed as induction of AP-TGFalpha release after 1 hr. Particulars: read-out: EC50. The essentials:
as §1

For experiment [4], the target named is T1, Probable G-protein coupled receptor 34. Put plainly: Intrinsic activity at human GPR34 expressed in HEK293 cells co-transfected with AP-TGFalpha/chimeric Galphaq/i1 assessed as induction of AP-TGFalpha release after 1 hr relative to O-(Hydroxy(((2R,3R)-2-(((3-(2-((3-phenoxybenzyl)oxy)phenyl)- propanoyl)oxy)methyl)tetrahydro-2H-pyran-3-yl)oxy)phosphoryl)- L-serine.

The target of experiment [5] is Probable G-protein coupled receptor 34 (Mus musculus) (UniProt Q9R1K6). Put plainly: Agonist activity at mouse GPR34 expressed in HEK293 cells co-transfected with AP-TGFalpha/chimeric Galphaq/i1 assessed as induction of ectodomain shedding of membrane bound AP-TGFalpha after 1 hr relative to control. In outline:
(§2)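 Same AP-TGFα shedding set-up in HEK293A (human GPR34 for line 2, mouse for line 4). Release was the %AP-TGFα in medium minus vehicle, then minus the mock-transfected response. Emax (% AP-TGFα release) and LogEC50 came from four-parameter sigmoid fits of plateau or semiplateau curves, as mean ± SEM of n independent experiments.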

Experiment [6] concerns the target T1, Probable G-protein coupled receptor 34. Put plainly: Agonist activity at human GPR34 expressed in HEK293 cells co-transfected with AP-TGFalpha/chimeric Galphaq/i1 assessed as induction of AP-TGFalpha release after 1 hr relative to control. The essentials:
as §2

T1 sequence (Q9UPC5 whole entry): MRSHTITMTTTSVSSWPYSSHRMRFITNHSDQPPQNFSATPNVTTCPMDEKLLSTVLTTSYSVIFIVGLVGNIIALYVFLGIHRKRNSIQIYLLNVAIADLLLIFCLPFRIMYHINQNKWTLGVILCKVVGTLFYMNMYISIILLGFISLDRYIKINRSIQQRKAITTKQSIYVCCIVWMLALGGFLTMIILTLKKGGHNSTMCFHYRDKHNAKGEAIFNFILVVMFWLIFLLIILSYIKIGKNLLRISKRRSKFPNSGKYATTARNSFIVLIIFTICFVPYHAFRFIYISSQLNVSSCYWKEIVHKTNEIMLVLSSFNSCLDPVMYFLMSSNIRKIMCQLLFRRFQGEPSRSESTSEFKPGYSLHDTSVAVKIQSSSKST
Sequence of Probable G-protein coupled receptor 34 (Mus musculus) (Q9R1K6 whole entry, the tested form may be a part): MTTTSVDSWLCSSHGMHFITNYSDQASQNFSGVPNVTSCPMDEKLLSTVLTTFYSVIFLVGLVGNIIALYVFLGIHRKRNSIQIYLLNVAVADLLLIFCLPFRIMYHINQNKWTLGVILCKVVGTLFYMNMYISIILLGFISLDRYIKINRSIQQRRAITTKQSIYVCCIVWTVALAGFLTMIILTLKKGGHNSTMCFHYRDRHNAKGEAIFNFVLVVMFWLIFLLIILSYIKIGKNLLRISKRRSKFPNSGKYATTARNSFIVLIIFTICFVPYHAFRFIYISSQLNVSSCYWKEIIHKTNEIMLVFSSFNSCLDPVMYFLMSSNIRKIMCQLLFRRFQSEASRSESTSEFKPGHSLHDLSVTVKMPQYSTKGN
Sequence of Probable G-protein coupled receptor 34 (Mus musculus, UniProt Q9R1K6) (Q9R1K6 whole entry, the tested form may be a part): as above

For the compound `N[C@@H](COP(=O)(O)O[C@@H]1CCCO[C@@H]1COC(=O)CCc1ccccc1OCc1cccc(Oc2ccccc2)c1)C(=O)O`, the EC50 – broadly, the concentration giving half of the maximal effect – came to 180 nM in experiment [1] and 150 nM in experiment [3]. Also, the Intrinsic activity in experiment [2] and in experiment [4] was 1 throughout. In addition, the Emax (commonly the size of the effect at its maximum, as opposed to the concentration needed) is 21.3% in experiment [5] and 25.6% in experiment [6].
